Experimental findings from ChEMBL document CHEMBL3745639, “Structure-activity relationships for lipoprotein lipase agonists that lower plasma triglycerides in vivo” (Eur J Med Chem, 2015) are described below.

The EC50 is the concentration that produces a half-maximal response.

Data set [1] concerns the target T1, Lipoprotein lipase (Bos taurus) (UniProt P11151).
T1 sequence (whole entry): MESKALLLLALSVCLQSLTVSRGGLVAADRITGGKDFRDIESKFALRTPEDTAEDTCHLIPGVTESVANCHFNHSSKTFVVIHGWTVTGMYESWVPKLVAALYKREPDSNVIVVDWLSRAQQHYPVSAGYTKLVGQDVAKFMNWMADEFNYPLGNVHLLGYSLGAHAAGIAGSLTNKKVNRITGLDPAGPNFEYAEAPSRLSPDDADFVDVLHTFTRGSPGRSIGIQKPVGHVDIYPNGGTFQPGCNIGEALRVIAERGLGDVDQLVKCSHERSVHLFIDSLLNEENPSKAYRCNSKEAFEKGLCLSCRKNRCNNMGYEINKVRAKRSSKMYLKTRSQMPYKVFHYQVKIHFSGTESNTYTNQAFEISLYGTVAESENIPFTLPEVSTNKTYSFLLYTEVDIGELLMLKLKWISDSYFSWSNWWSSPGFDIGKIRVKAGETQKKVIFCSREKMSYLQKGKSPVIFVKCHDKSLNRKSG
In words: Induction of bovine LPL stabilization using intralipid as substrate at 3.12 uM preincubated for 10 mins with human recombinant ANGPTL4 followed by substrate addition measured after 45 mins relative to control. The method, boiled down: (§1)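 Compound in DMSO in buffer (50 mM potassium phosphate pH 7.4, 0.15 M NaCl, 0.01% Triton X-100), with human ANGPTL4 N-terminal fragment (aa 26-184, 75 nM final) and bovine LPL (15 nM final). Preincubated 10 min at 25 °C with shaking. Stopped after 45 min with 2.5% Triton X-100, and NEFA measured enzymatically. Activity normalised between DMSO+LPL+ANGPTL4 (0%) and DMSO+LPL (100%).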

The target in data set [2] is T1, Lipoprotein lipase (Bos taurus). Description: Induction of bovine LPL stabilization using intralipid as substrate at 6.25 uM preincubated for 10 mins with human recombinant ANGPTL4 followed by substrate addition measured after 45 mins relative to control. The method, boiled down:
as §1

Data set [3] shares this target. In words: Induction of bovine LPL stabilization using intralipid as substrate at 12.5 uM preincubated for 10 mins with human recombinant ANGPTL4 followed by substrate addition measured after 45 mins relative to control. The method, boiled down:
as §1

The target is the same in data set [4]. Description: Induction of bovine LPL stabilization using intralipid as substrate at 25 uM preincubated for 10 mins with human recombinant ANGPTL4 followed by substrate addition measured after 45 mins relative to control. The procedure, abridged: as §1
The next data set relates to Mus musculus. Description: Hypolipidemic activity in C57B16/J mouse assessed as reduction in plasma triglyceride level at 10 mg/kg, ip qd administered for 4 days followed by olive oil injection through oral gavage one hour post last dose measured at 180 mins. Type of data set: functional, organism-based. The method, boiled down:
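Female C57B16/J mice, 8-9 weeks, about 18 g, n = 8/group. Given 10 mg/kg i.p. once daily for 4 days, 0.5 ml in PBS pH 7.4 with 3% DMSO and 0.2% Triton X-100. Fasted 8 h before the last dose, then 0.2 ml oral olive oil gavage 1 h after it. Tail-vein EDTA plasma taken at baseline and every 60 min to 180 min. TG measured enzymatically, reported as mean ± SD.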

A further data set concerns the target T2, Lipoprotein lipase (Bos taurus, UniProt P11151).
T2 sequence (P11151 whole entry): T1 sequence (whole entry)
Description: Induction of bovine LPL stabilization using intralipid as substrate preincubated for 10 mins with human recombinant ANGPTL4 followed by substrate addition measured after 45 mins relative to control. The procedure, abridged: as §1

The next data set has as its system Plasma. In words: Drug level in human plasma treated with 1,3-Dioxo-2-(4-(piperidin-1-yl)-3-(p-tolylcarbamoyl)phenyl)isoindoline-5-carboxylic acid at 10 uM after 24 hrs by LC-MS/MS analysis. The class given is ADME, cell-free.

The source made the active and inactive calls. Unless noted, the calls are words filed in the database; no cut-off is given here.

Regarding `Cc1ccc(NC(=O)c2cc(-c3nc4ccc(C(=O)O)cc4[nH]3)ccc2N2CCCCC2)cc1`, the result in data set [1], in data set [2] and in data set [3] was inactive. Also, the Activity in data set [4] amounted to 49%. For the same compound, in the data set on Mus musculus, the result was Active.

Regarding `Cc1ccc(NC(=O)c2cc(-n3cc4cc(C(=O)O)ccc4n3)ccc2N2CCCCC2)cc1`, in data set [1], the outcome was inactive. The Activity in data set [2] was 11.2%; in data set [3], 90.6%; in data set [4], 89.7%. Moreover, the EC50 on Lipoprotein lipase was found to be 5 µM. Moreover, in the data set with Mus musculus, the result was Active.

Consider `Cc1ccc(NC(=O)c2cc(NC(=O)c3cc(C(=O)O)ccc3C(=O)O)ccc2N2CCCCC2)cc1`, for which the result in data set [1], in data set [2] and in data set [3] was inactive. In addition, the Activity in data set [4] was 38.8%. For the same compound, in the data set with Plasma, the Drug metabolism entry is “metabolite_detected”.

Take `Cc1ccc(NC(=O)c2cc(NC(=O)c3ccc(C(=O)O)cc3C(=O)O)ccc2N2CCCCC2)cc1`: the outcome in data set [1], in data set [2] and in data set [3] was inactive. Moreover, the Activity in data set [4] is 30.6%. Moreover, the Drug metabolism entry in the data set with Plasma is given as “metabolite_detected”.

For the compound `Cc1ccc(NC(=O)c2cc(N3C(=O)c4ccc(C(=O)O)cc4C3=O)ccc2N2CCCCC2)cc1F`, the result in data set [1] and in data set [2] was inactive. Further, the Activity in data set [3] came out at 53.3%; in data set [4], 72.1%.

For the compound `CC(C)c1ccc(NC(=O)c2cc(N3C(=O)c4ccc(C(=O)O)cc4C3=O)ccc2N2CCCCC2)cc1`, the outcome in data set [1] was inactive. Also, the values for the Activity in data set [2], in data set [3] and in data set [4] were 55.6%, 71% and 53.1%, respectively.

As for `Cc1ccc(NC(=O)c2cc(N3C(=O)c4ccc(C(=O)O)cc4C3=O)ccc2N2CCCCC2)cc1Cl`, in data set [1], the result was inactive. For the same compound, the Activity in data set [2] stood at 66.8%; in data set [3], 73%; in data set [4], 69.8%.

On to `COC(=O)c1ccc2c(c1)C(=O)N(c1ccc(N3CCCCC3)c(C(=O)Nc3ccc(C)cc3)c1)C2=O`, for which the result in data set [1], in data set [2], in data set [3] and in data set [4] was inactive.

Regarding `Cc1ccc(NC(=O)c2ccc(N3CCCCC3)cc2N2C(=O)c3ccc(C(=O)O)cc3C2=O)cc1`, the outcome in data set [1], in data set [2] and in data set [3] was inactive. Moreover, the Activity in data set [4] turned out to be 96.7%.

Turning to `O=C(O)c1ccc2c(c1)C(=O)N(c1ccc(Nc3ccccc3)c(C(=O)Nc3ccccc3-c3ccccc3)c1)C2=O`, in data set [1], the result was inactive. For the same compound, the Activity in data set [2] amounted to 45%; in data set [3] it was 61.5%; in data set [4], 73.8%.

In the case of `Cc1ccc(NC(=O)c2cc(N)ccc2N2CCCCC2)cc1`, the result in data set [1], in data set [2], in data set [3] and in data set [4] was inactive. Moreover, the Drug metabolism result in the data set with Plasma is listed as “metabolite_detected”.

With `Cc1ccc(NC(=O)c2cc(N3CCCCC3)cc(N3C(=O)c4ccc(C(=O)O)cc4C3=O)c2)cc1`, the outcome in data set [1], in data set [2] and in data set [3] was inactive. Also, the Activity in data set [4] turned out to be 32.6%.

For `COCCNc1ccc(N2C(=O)c3ccc(C(=O)O)cc3C2=O)cc1C(=O)Nc1ccc(C)cc1`, the result in data set [1], in data set [2], in data set [3] and in data set [4] was inactive.

`Cc1ccc(NC(=O)c2cc(N3C(=O)c4ccc(C(=O)O)cc4C3=O)ccc2Cl)cc1`: the outcome in data set [1], in data set [2], in data set [3] and in data set [4] was inactive.

Consider `COc1ccc(N2C(=O)c3ccc(C(=O)O)cc3C2=O)cc1C(=O)Nc1ccc(C)cc1`, for which the outcome in data set [1], in data set [2], in data set [3] and in data set [4] was inactive.

For the compound `CCCCCCCCCCNc1ccc(N2C(=O)c3ccc(C(=O)O)cc3C2=O)cc1C(=O)Nc1ccc(C)cc1`, the Activity in data set [1] amounted to 13.6%; in data set [2], 5.9%; in data set [3], 10%; in data set [4], 19.2%.

Take `O=C(O)c1ccc2c(c1)C(=O)N(c1ccc(NCc3cccnc3)c(C(=O)NCc3cccnc3)c1)C2=O`: the result in data set [1], in data set [2], in data set [3] and in data set [4] was inactive.

For `CCCCCCNC(=O)c1cc(N2C(=O)c3ccc(C(=O)O)cc3C2=O)ccc1NCCCCCC`, the Activity turned out to be 4% in data set [1], 19.3% in data set [2], 31.8% in data set [3] and 67.8% in data set [4].

As for `Cc1ccc(NC(=O)c2cc(N3C(=O)c4ccc(C(=O)O)cc4C3=O)ccc2Br)cc1`, the result in data set [1], in data set [2], in data set [3] and in data set [4] was inactive.

With `Cc1ccc(NC(=O)c2cc(-c3cc4cc(C(=O)O)ccc4[nH]3)ccc2N2CCCCC2)cc1`, the Activity came out at 35% in data set [1], 101% in data set [2], 85.5% in data set [3] and 24.5% in data set [4]. Also, the outcome in the data set with Mus musculus was Active.

Turning to `CCc1ccc(NC(=O)c2cc(N3C(=O)c4ccc(C(=O)O)cc4C3=O)ccc2Nc2ccccc2)cc1`, the result in data set [1] was inactive. Further, the results for the Activity in data set [2], in data set [3] and in data set [4] were 37.6%, 60.3% and 60%, respectively.

Regarding `Cc1ccc(NC(=O)c2cc(N3C(=O)c4ccc(C(N)=O)cc4C3=O)ccc2N2CCCCC2)cc1`, the result in data set [1], in data set [2] and in data set [3] was inactive. For the same compound, the Activity in data set [4] turned out to be 3.5%.

For `O=C(O)c1ccc2c(c1)C(=O)N(c1ccc(N3CCCCC3)c(C(=O)Nc3ccccc3-c3ccccc3)c1)C2=O`, in data set [1], the outcome was inactive. Besides, the Activity in data set [2] turned out to be 60.1%; in data set [3] it was 63.3%; in data set [4], 68.5%.

With `Cc1ccc(NC(=O)c2cc(N3C(=O)c4ccc(Br)cc4C3=O)ccc2N2CCCCC2)cc1`, the result in data set [1], in data set [2], in data set [3] and in data set [4] was inactive.

On to `Cc1ccc(NC(=O)c2cc(Nc3ccccc3)cc(N3C(=O)c4ccc(C(=O)O)cc4C3=O)c2)cc1`, for which the result in data set [1] was inactive. Further, the results for the Activity in data set [2], in data set [3] and in data set [4] were 4.2%, 73.1% and 89.4%, respectively.
